This is an account of results in article PMC10842602 (Bioorganic & medicinal chemistry, 2023).

Series [1] relates to neurons from Kcnt1^L/L mice. To be noted: brain slices, 10 μM; cited from earlier work.
For another series, the system named is GABAA Cl– channels. The note with it: binding displacement assay; cited from earlier work.
Series [2] deals with T1, WT human SLACK (Homo sapiens, UniProt Q5JUK3).
T1 sequence (Q5JUK3 1-1235 isoform Q5JUK3-3): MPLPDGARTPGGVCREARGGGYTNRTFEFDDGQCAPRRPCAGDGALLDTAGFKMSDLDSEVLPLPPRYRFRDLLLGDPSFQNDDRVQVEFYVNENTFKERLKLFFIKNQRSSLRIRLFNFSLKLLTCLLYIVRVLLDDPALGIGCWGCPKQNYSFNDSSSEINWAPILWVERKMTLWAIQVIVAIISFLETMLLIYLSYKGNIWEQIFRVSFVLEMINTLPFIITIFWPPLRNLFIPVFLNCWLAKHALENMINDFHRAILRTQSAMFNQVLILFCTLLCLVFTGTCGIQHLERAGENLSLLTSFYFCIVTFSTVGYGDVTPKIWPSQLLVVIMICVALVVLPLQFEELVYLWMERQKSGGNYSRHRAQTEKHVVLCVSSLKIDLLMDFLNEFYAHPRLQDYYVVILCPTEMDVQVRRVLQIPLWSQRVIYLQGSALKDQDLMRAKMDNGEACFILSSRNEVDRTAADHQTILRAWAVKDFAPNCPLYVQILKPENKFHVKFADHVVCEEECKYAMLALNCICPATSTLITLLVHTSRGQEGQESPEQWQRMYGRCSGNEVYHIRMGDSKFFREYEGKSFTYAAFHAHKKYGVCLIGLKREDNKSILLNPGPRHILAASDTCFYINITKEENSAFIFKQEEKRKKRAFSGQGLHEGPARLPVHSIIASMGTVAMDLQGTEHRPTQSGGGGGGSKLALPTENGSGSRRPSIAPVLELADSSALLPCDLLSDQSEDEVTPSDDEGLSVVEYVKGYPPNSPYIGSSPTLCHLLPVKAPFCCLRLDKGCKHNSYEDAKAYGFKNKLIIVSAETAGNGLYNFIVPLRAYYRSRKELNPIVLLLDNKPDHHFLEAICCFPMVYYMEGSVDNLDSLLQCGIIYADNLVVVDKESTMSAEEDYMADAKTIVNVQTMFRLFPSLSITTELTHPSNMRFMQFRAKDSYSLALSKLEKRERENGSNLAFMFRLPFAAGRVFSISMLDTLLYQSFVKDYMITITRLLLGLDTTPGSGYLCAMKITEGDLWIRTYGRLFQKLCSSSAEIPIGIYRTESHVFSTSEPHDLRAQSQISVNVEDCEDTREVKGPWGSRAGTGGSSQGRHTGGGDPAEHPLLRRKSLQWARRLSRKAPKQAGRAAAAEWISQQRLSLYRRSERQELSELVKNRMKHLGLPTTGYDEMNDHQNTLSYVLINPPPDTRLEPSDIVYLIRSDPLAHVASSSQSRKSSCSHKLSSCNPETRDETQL
The series is described as follows: Whole-cell voltage-clamp electrophysiology, automated patch clamp. Type of series: cell-based. The note with it: CRC, CHO cells expressing WT SLACK. In a few lines:
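CHO cells stably expressing wild-type human SLACK. Currents recorded in whole-cell voltage-clamp mode on an automated patch clamp platform. IC50 derived from concentration-response data for a selected subset of analogs.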
In general terms: In patch-clamp work, channel activity is measured electrically.

In series [3] the target is T1, WT human SLACK. The series is described as follows: Tl+ flux assay in HEK-293 cells stably expressing WT human SLACK. The class given is cell-based. To be noted: CRC; IC50 for compounds of mode Inh (also cells printed Inactive). In a few lines:
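Stably transfected HEK-293 cells expressing wild-type human SLACK; thallium flux read-out. IC50 or EC50 taken from concentration-response curves, and each compound classed as inhibitor, activator or not active. Efficacy is the response amplitude at 30 μM test compound, as a percentage of the maximum response to a reference SLACK inhibitor (for inhibitors) or loxapine (for activators).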

For the next series, the target named is Maxi-K (Slo1 α1/β3) (Homo sapiens, UniProt Q12791). The series is described as follows: Tl+ flux assay in HEK-293 cells expressing Maxi-K. Type of series: cell-based. The note with it: CRC.
Chain of Maxi-K (Slo1 α1/β3) (Q12791 whole entry, species assumed): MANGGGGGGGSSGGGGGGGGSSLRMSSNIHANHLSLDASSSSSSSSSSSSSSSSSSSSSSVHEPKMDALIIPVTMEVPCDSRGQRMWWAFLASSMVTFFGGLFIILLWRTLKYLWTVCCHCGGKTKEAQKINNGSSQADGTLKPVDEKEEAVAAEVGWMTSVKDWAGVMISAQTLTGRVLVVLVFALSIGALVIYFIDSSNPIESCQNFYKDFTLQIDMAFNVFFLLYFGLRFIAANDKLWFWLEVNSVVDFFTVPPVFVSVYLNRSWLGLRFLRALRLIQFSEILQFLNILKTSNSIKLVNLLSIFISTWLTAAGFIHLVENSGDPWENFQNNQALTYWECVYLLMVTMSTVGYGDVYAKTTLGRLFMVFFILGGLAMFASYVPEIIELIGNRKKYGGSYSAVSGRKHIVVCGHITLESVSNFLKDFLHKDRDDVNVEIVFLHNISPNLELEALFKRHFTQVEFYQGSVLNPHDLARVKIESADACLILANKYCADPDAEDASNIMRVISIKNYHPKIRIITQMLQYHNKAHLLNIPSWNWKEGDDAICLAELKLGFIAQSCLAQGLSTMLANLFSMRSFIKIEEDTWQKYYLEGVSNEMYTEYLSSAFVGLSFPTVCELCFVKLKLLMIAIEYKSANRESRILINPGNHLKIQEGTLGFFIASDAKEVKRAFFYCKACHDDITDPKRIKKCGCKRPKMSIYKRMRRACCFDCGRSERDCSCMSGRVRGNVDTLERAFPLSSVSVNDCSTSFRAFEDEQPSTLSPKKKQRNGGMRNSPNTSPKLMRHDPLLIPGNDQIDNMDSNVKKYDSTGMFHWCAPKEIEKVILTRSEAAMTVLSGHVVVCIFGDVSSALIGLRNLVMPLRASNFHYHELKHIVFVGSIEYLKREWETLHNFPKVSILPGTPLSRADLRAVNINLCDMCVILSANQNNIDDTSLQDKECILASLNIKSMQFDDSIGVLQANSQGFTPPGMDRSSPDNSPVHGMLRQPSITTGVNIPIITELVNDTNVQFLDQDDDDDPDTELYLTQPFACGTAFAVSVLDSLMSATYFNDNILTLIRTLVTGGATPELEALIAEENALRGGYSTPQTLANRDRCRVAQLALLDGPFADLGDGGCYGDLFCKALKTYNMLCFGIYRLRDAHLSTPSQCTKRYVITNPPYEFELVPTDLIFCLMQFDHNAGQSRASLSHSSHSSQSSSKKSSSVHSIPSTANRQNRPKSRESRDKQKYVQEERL
Chain of Maxi-K (Slo1 α1/β3) (Q9NPA1 whole entry partner, species assumed): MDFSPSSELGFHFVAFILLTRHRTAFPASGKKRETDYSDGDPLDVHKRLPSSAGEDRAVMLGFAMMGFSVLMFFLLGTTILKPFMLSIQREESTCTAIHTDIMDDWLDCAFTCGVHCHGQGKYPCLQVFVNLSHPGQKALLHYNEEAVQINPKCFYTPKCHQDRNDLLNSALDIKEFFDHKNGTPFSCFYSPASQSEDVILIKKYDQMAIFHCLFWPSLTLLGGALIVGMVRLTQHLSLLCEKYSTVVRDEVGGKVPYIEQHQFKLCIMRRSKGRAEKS
A further series has as its target T2, human A934T SLACK (Homo sapiens, UniProt Q5JUK3, A915T).
T2 sequence (Q5JUK3 1-1235 isoform Q5JUK3-3 A934T): T1 sequence (Q5JUK3 1-1235 isoform Q5JUK3-3) with A934T
Briefly: Tl+ flux assay in HEK-293 cells expressing A934T SLACK. The class given is cell-based. The note with it: CRC.

Series [4] is described as follows: Metabolic stability in mouse liver microsomes. The class given is in vitro ADME. To be noted: multiple time points.
The target in a further series is hERG (Homo sapiens, UniProt Q12809). Briefly: Tl+ flux assay in HEK-293 stably expressing hERG. Type of series: cell-based. To be noted: 10 μM concentration. In general terms: Block of hERG is tested as a sign of cardiac risk.
Chain of hERG (Q12809 whole entry): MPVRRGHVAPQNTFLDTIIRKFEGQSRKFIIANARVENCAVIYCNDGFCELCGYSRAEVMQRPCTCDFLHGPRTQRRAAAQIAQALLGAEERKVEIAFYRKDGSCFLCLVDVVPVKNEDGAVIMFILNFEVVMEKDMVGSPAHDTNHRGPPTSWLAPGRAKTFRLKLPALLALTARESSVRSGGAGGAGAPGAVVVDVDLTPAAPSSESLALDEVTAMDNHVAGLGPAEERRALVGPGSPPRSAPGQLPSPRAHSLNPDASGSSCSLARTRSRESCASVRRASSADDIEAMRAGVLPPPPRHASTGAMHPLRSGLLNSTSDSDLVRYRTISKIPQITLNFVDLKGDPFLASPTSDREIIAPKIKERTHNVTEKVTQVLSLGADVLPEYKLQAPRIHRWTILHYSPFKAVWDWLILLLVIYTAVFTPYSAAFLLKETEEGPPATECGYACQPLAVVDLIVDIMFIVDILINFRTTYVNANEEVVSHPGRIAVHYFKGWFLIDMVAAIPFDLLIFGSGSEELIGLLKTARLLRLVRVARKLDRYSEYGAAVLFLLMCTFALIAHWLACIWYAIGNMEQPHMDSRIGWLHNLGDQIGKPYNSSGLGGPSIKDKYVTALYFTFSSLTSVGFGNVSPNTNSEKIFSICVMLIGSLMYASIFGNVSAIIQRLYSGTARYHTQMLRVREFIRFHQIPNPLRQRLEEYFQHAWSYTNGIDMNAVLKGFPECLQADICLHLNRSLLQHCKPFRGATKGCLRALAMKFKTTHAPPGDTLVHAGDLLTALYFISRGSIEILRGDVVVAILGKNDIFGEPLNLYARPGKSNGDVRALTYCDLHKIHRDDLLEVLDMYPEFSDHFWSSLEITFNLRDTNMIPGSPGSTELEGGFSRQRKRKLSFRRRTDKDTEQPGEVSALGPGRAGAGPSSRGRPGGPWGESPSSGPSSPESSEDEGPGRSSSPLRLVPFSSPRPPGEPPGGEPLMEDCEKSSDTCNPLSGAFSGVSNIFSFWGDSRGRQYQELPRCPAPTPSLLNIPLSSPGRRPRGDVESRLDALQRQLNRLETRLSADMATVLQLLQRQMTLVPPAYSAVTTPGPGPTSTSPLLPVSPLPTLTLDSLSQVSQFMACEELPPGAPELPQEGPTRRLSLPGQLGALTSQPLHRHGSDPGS

SMILES strings stand for the structures. Where a chain is given by its changes, count along the chain named.

As for `C[C@H](NC(=O)c1cc(C(F)(F)F)nn1C)c1nc(-c2ccnc(C(F)(F)F)c2)no1` [Compound 3], in series [1], the firing in neurons result is given as “significant reduction in the firing”. In addition, the “displacement at GABAA Cl– channels” value with GABAA Cl– channels is on record as 74%.

`CCOc1ccccc1S(=O)(=O)N1CC(c2nc(-c3ccc(F)s3)no2)C1` [Compound 60, 5-(1-((2-Ethoxyphenyl)sulfonyl)azetidin-3-yl)-3-(5-fluorothiophen-2-yl)-1,2,4-oxadiazole]: the “IC50 (whole-cell EP)” value against WT human SLACK [2] is listed as “submicromolar potency”. Also, the “IC50 / EC50” value against WT human SLACK [3] is 4.8 µM. Moreover, the “Maxi-K (Slo1 α1/β3) IC50” value on Maxi-K (Slo1 α1/β3) was “inactive”. Also, the “A934T IC50” value at human A934T SLACK was “submicromolar potency”.

Regarding `O=S(=O)(c1cccc2cccnc12)N1CC(c2nc(-c3ccc(F)cc3)no2)C1` [Compound 121, 3-(4-Fluorophenyl)-5-(1-(quinolin-8-ylsulfonyl)azetidin-3-yl)-1,2,4-oxadiazole], the “predicted hepatic clearance (CLHEP)” value in series [4] is 75 mL/min/kg. At WT human SLACK [3], the “IC50 / EC50” value is 7.4 µM. The “Maxi-K (Slo1 α1/β3) IC50” value at Maxi-K (Slo1 α1/β3) was “inactive”.

Turning to `Cc1ccc2cccc(S(=O)(=O)N3CC(c4nc(-c5ccc(F)cc5)no4)C3)c2n1` [Compound 122, 3-(4-Fluorophenyl)-5-(1-((2-methylquinolin-8-yl)sulfonyl)azetidin-3-yl)-1,2,4-oxadiazole], at hERG, the hERG activity entry was “inactive”. Moreover, the “IC50 (whole-cell EP)” value against WT human SLACK [2] is “submicromolar potency”. For the same compound, at WT human SLACK [3], the “IC50 / EC50” value stood at 1.1 µM. Moreover, the “Maxi-K (Slo1 α1/β3) IC50” value on Maxi-K (Slo1 α1/β3) is “inactive”. Also, the “A934T IC50” value on human A934T SLACK is “submicromolar potency”.
